Screens (PubChem)
T cruzi inh = T. cruzi replication inhibition. actives 1.4% (n = 300,000). inhibition, % (test concentration not listed). T. cruzi beta-gal in NIH3T3, luminescence, 90 h;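 active = mean inhibition across valid replicates above about 55%, limit read from the data; inconclusive = mean below that limit but half or more replicates reach it; inactive = mean below it, under half of replicates reach it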;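 note: signal also drops with host cell toxicity which is not excluded here; 0% = plate median of DMSO wells and 100% = zero luminescence signal; higher percent means less beta-gal luminescence so fewer parasites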
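Material: NIH/3T3 host cells with β-galactosidase reporter T. cruzi; Input: 5,000 host fibroblasts per well; Medium: DMEM, 2% fetal bovine serum; Compound: 50 nL DMSO compound solution per well; Schedule: 3 h host attachment, then at least 90 h co-culture; Detection: luminescent β-galactosidase signal after 60 min lysis.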
H9c2 TAG inh = reduces triacylglycerol accumulation in H9c2 cells; Nile Red lipid (TAG) fluorescence; cells loaded with 200 µM oleic acid; inhibition, % at 12.5 µM; actives 0.66% (n = 230,000); AID 651582;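 active = pattern-corrected inhibition of lipid staining of at least 50% with the nuclear-stain viability signal not falling by more than 50%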;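 note: 0% = DMSO wells and 100% = triacsin C control wells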
Beta cell apopt = beta cell apoptosis inhibition. INS-1E cytokine-induced death, ATP luminescence, 48 h; percent of positive-control rescue, neutral wells zero. protection from apoptosis, % (no concentration beside the values). actives 0.8% (n = 300,000). AID 435005;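 active = Every replicate reaches about 75%, or at least half do and their mean reaches it too, limit read from the data; inconclusive = At least half of replicates reach the limit but their mean does not; inactive = Under half of replicates reach the limit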;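 note: 0% = cytokine-treated negative control wells and 100% = positive control rescue; higher means more ATP so stronger rescue from cytokine killing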
Calb FLC = affects C. albicans growth with fluconazole | C. albicans CaCi-2 + fluconazole, Alamar Blue growth, 48 h | growth inhibition, % (concentration not given with the values) | actives 0.57% (n = 300,000);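 active = growth inhibition above about 58% in most replicates, limit read from the data, passing the limit was not always enough; inconclusive = exactly half the replicates above a set limit; inactive = most replicates below a set limit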;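 note: all wells also contain fluconazole at 8 µg/ml as a sub-toxic cotreatment; 0% = median of DMSO wells and 100% = median of geldanamycin control wells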
CSC inhib = blocks cancer stem cells; cancer stem cell-like cells viability, luminescence; inhibition, % at 7.5 µM; actives 1.1% (n = 300,000); in the data active = inhibition above about 75%; inconclusive = no clear call, values can overlap the other calls; tested in HMLE shEcad cells
A1 inh = inhibitors of the anti-apoptotic protein A1, read as caspase activation | actives 0.066% (n = 330,000) | MEF A1-2A-BIM cells, Caspase-Glo 3/7 luminescence, 3 h; percent of clofoctol response, vehicle zero | caspase activation, % (concentration not given with the values) | AID 2462;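 active = over half of replicate activation scores above 10%, or exactly half above 10 with the replicate mean above 10; inconclusive = replicate mean below 10 yet half the replicates above 10; inactive = over half of replicates below 10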
* = called active by the depositor; ? = inconclusive; · = no result shown. Compounds with a hit are over-represented: about 3.1% of the library has one in this group of screens.

SMILES | T cruzi inh | H9c2 TAG inh | Beta cell apopt | Calb FLC | CSC inhib | A1 inh
COc1cc(/C=N/NC(=O)C(=O)/C=C2\NC3(CCCC3)Cc3ccccc32)ccc1O | 22 | · | 0 | -5 | · | 0
Cn1c(=O)c(C(=O)NCCc2ccccc2)c(O)c2ccccc21 | 7 | · | -5 | 89* | 0 | 0
C=CCN([C@H](C(=O)OC)C(C)C)S(=O)(=O)CCNCc1ccccc1 | · | 4 | · | · | · | ·
NC(=O)c1cc(-c2ccccc2)nc(N2CCCCCC2)n1 | 33 | 1 | 6 | 18 | · | 0
O=C(COC(=O)C(CO)NS(=O)(=O)c1ccc(Br)cc1)Nc1ccc2c(c1)OCCO2 (stereo not given) | · | 18 | 0 | · | -15 | -1
Cc1ccc(C(=O)/C=C/c2cc(Br)cc(Br)c2O)o1 | 1 | · | 3 | 55 | 94* | 0
O=C(Nc1ccncc1)c1ccc(Cl)c(Cl)c1 | 62* | · | 7 | 11 | -9 | -1
Oc1c(C(c2ccccc2)N2CCOCC2)ccc2ccccc12 (stereo not given) | · | -13 | · | · | · | ·
N=c1c2c(-c3ccccc3)c(-c3ccccc3)n(Cc3ccco3)c2ncn1Cc1ccccc1 | 47 | -23 | 91* | 8 | 110* | -1
O=[N+]([O-])c1ccc(S(=O)(=O)c2cccc(C(F)(F)F)c2)nc1 | 66* | 93 | 57 | 0 | 6 | 0
COc1ccc(-c2c[n+](CC(=O)c3ccccc3)c3n2CCCCC3)cc1 | 28 | -19 | 12 | -4 | 13 | 0
CCCNC1=C(N(C(C)=O)c2cccc(F)c2)C(=O)c2ccccc2C1=O | 55* | · | 126* | 1 | 102* | 0
CCc1nccn1CCC(=O)N1CCCC(N2CCN(c3ccccc3C)CC2)C1 (stereo not given) | -13 | 8 | 1 | 2 | -8 | -1
Cc1sc2ncnc(NCC(O)c3ccccc3)c2c1C (stereo not given) | 9 | · | 88* | -10 | -17 | -3
O=C(N/N=C\c1ccc2c(c1)OCO2)c1ccc(Cn2cc(Br)c([N+](=O)[O-])n2)o1 | 56* | · | 4 | 2 | 84* | -2
Cc1ccc(NC(=O)Cc2nc(-c3c[nH]c(C(=O)N4CCCC4)c3)cs2)c(C)c1 | · | 29 | 10 | · | · | -1
Cc1cccc(NC(=S)N/N=C(\c2ccccc2)C(C)C)c1 | 23 | · | 10 | 102* | 11 | 1
CCN(CC)CCSc1nnc2c3ccccc3n(Cc3ccccc3)c2n1 | 69* | 4 | -1 | -10 | 79* | 4
CCOC(=O)N1CCc2cc(OC)c(OC)c3c2c1cc1cc(OC)c(OC)cc13 | · | 43 | · | · | · | ·
CC(C)OP(=O)(c1ccc(N(C)C)cc1)C(O)c1ccccc1 (stereo not given) | -2 | · | -6 | 98* | -9 | 0
CC(C)CCNCC(=O)NC(c1ccccc1)c1ccccc1 | · | -6 | 0 | 115* | -2 | -1
COCCNC(=O)Cn1ccc2cc(S(=O)(=O)N3CCCCC3)ccc21 | -4 | · | -4 | 12 | 3 | -1
CN(C(=O)c1cccc(NC(=O)Cc2ccc(NC(=O)C3CCCN(C(=O)CCc4ccccc4)C3)cc2)c1)C1CCCCC1 (stereo not given) | · | -22 | · | · | · | ·
CCOC(=O)N1CCC(NC(=O)CS(=O)Cc2nc(-c3ccc(C)cc3)oc2C)CC1 (stereo not given) | -7 | · | -1 | 5 | -6 | 0
CCn1c(SCC#N)nc2ccccc2c1=O | -11 | 7 | -5 | 13 | -12 | 0
SMILES | T cruzi inh | H9c2 TAG inh | Beta cell apopt | Calb FLC | CSC inhib | A1 inh
C[C@@H]1C[C@@H]2OC(=O)[C@]3(C)[C@H]2[C@@H](OC3(C)O)[C@]2(C)C(=O)C=C[C@H]12 (stereo not given in full) | 3 | 0 | -6 | 5 | 9 | 0
CC(C)C[C@H]1CN=C(Nc2ccccc2)N1CCC(C)c1ccccc1 (stereo not given in full) | · | 7 | 103* | · | 18 | 1
O=C(O)c1ccccc1NC(c1ccccc1)c1ccc2cccnc2c1O (stereo not given) | · | 0 | · | · | · | ·
COc1cc(/C=C/C(=O)N2CCC=CC2=O)cc(OC)c1OC | · | 62* | 8 | · | 36 | 1
O=C(Nc1ccc2c(c1)OCO2)C1CC(c2cccc(Br)c2)=NO1 (stereo not given) | -1 | -7 | -2 | -9 | 1 | 2
Cc1ccc(C(=S)N2CCCCCC2)cc1 | -9 | -2 | -2 | -29 | 3 | -1
